# Screens as filed in PubChem BioAssay.
# The list is not random: actives were taken first. Their share in the collection is about 5.4%.
# SKKanGAS inh: blocks kanamycin growth of S. pyogenes SKKanGAS strain; BacTiter-Glo, 6 h; inhibition, % at 7.5 µM; actives 1.3% (n = 300,000);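 active = mean replicate score, as percent of positive control median, at least 50; inconclusive = mean below 50 but one replicate at or above 50; inactive = mean and every replicate below 50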;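 also: strain carries kanamycin resistance gene driven by streptokinase promoter and grows in 40 µg/ml kanamycin; loss of luminescence reflects streptokinase promoter inhibition or plain growth inhibition; 0% = median of DMSO wells and 100% = positive control at its reference dose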
# T cruzi repl: T. cruzi replication inhibition; T. cruzi beta-gal in NIH3T3, luminescence, 90 h; inhibition, % (test concentration not listed); actives 1.4% (n = 300,000); AID 1885;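 active = mean inhibition across valid replicates above about 55%, limit read from the data; inconclusive = mean below that limit but half or more replicates reach it; inactive = mean below it, under half of replicates reach it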;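 also: signal also drops with host cell toxicity which is not excluded here; 0% = plate median of DMSO wells and 100% = zero luminescence signal; higher percent means less beta-gal luminescence so fewer parasites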
#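 System – NIH/3T3 host cells with β-galactosidase reporter T. cruzi · Doses – single 50 nL compound addition per well in DMSO · Reagent – 5000 T. cruzi trypomastigotes/well · Medium – Low-serum DMEM with 2% FBS · Timing – ≥90 h infection period, 3 h prior cell attachment · Evaluation – parasite load inhibition, % · Technique – GalScreen luminescence, 60 min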
# aSyn 5UTR inh: MLPCN primary screen, SNCA 5' untranslated region | AID 1813 | inhibition, % (tested at 7.5 µM) | alpha-synuclein 5'UTR reporter, inhibitor activity | actives 0.82% (n = 300,000); in the data active = inhibition above about 60%; inconclusive = no clear call, values can overlap the other calls;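 also: H4 neuroglioblastoma cells stably carrying SNCA 5'UTR luciferase fusion; 0% = DMSO wells and 100% = positive control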
# Mdm2 MdmX PPI: disrupts the human Mdm2-MdmX interaction | actives 3% (n = 330,000) | SaOS-2 split-luciferase Mdm2/MdmX complementation, luminescence | O15151+Q00987 | AID 485346 | inhibition, % at 8 µM;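 active = inhibition of at least 50% at 8 µM in the primary screen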
# CSC inhib: blocks cancer stem cells. cancer stem cell-like cells viability, luminescence. inhibition, % at 7.5 µM. actives 1.1% (n = 300,000); in the data active = inhibition above about 75%; inconclusive = no clear call, values can overlap the other calls; tested in HMLE shEcad cells
# The depositor's hits bear a star; ? = inconclusive; . = no result shown.
SMILES,SKKanGAS inh,T cruzi repl,aSyn 5UTR inh,Mdm2 MdmX PPI,CSC inhib
S=c1[nH]nc(-c2cccs2)n1/N=C/c1c(Cl)cccc1Cl,62.6*,-14.0,-6.2,-3.6,8.1
O=S(=O)(NCC(c1ccco1)N1CCCCC1)c1ccccc1C(F)(F)F (centres undefined),.,.,.,-9.3,15.7
Cc1cc(-c2ccc(C)c(S(=O)(=O)N3CCN(c4ccc(F)cc4)CC3)c2)on1,-5.1,-15.3,21.8,41.8,27.2
COCCNC(=O)c1ccc2c(c1)S(=O)(=O)c1cc(Cl)ccc1C2=O,.,.,.,29.9,-14.2
Cc1ccc(NC(=O)CCC(=O)N/N=C/c2ccccc2O)cc1,6.8,1.0,15.6,41.1,7.1
CN(C)c1ccc(/C=N/N=C(N)N)cc1[N+](=O)[O-],1.9,77.7*,-4.5,5.2,-3.1
Cc1nnc(SCC(=O)Nc2cccc(Br)c2)s1,.,.,.,-1.0,-5.8
CC(NC(=O)[C@H](Cc1c[nH]c2ccccc12)NC(=O)[C@@H]1Cc2ccccc2CN1)c1ccccc1 (some centres undefined),4.0,-7.0,22.9,19.4,5.9
O=C(Nc1nc2cc3c(cc2s1)OCO3)c1ccco1,11.4,-4.3,79.8*,.,.
CC(C)Oc1ccc(CNC(=O)CC(c2ccccc2)c2cc(Cl)ccc2O)cc1 (centres undefined),21.0,56.4*,29.3,-2.4,97.2*
CC(=O)NCCn1c(SCc2cc(F)ccc2F)nc2ccccc2c1=O,-16.8,68.2*,28.9,26.8,13.1
CN(CC(=O)NC1(C)CCS(=O)(=O)C1)S(=O)(=O)c1ccc(Cl)cc1 (centres undefined),19.8,-2.8,13.7,8.4,-4.3
CC(C)c1ccc2nc3sc(C(=O)N4CCc5ccccc5C4)c(N)c3cc2c1,53.6*,36.6,-61.5,6.4,.
COc1cc(C2C(C#N)=C(N)N(c3ccc(F)cc3)C3=C2S(=O)(=O)CC3)ccc1O (centres undefined),21.5,9.8,-13.0,-10.5,.
Cc1ccc(NC(=O)C(=O)NCC2OCCc3ccccc32)cc1 (centres undefined),-14.7,9.3,-46.0,5.0,-3.3
Cc1cccc(/C=C(\C(=O)O)c2ccc(S(=O)(=O)N3CCCC3)s2)c1,.,.,.,4.6,-11.7
COCCn1cnc2c1c(=O)n(CC(=O)OCC#N)c(=O)n2Cc1ccccc1,0.4,5.0,5.1,15.1,.
O=C(CN1C(=O)COc2ccccc21)N(Cc1cccnc1)Cc1cccc(F)c1,-5.3,71.0*,-26.0,22.0,-7.5
Cn1cccc1C(=O)Nc1nc(-c2ccccn2)cs1,81.4*,65.5*,-31.6,24.3,23.7
CC(C)c1ccc(NC(=O)c2csnn2)cc1,3.8,-16.3,-97.6,-86.8,4.7
Cc1ccc(S(=O)(=O)N(C)C)cc1NC(=S)NC(=O)C12CC3CC(CC(C3)C1)C2,6.3,4.0,35.0,19.0,76.6*
Cc1nc(Nc2ccc(S(=O)(=O)N3CCCCC3C)cc2)c2nnn(Cc3ccccc3)c2n1 (centres undefined),8.0,63.6*,25.9,25.2,6.4
COc1ccc(C2CC(=O)C(C(c3ccc(O)cc3)C3C(=O)CC(c4ccc(OC)cc4)CC3=O)C(=O)C2)cc1 (centres undefined),-3.2,6.6,-5.3,7.5,6.3
Cc1oc2ccc(Br)cc2c(=O)c1-c1nn[nH]n1,0.7,-4.1,4.2,-17.5,-3.9
O=C(/C=C/c1ccco1)Nc1ccc(-c2nc3ccccc3[nH]2)cc1,1.3,-45.4,89.3*,.,65.7
SMILES,SKKanGAS inh,T cruzi repl,aSyn 5UTR inh,Mdm2 MdmX PPI,CSC inhib
COc1ccc(C)cc1S(=O)(=O)N1CCN(C(=O)c2ncoc2-c2ccccc2F)CC1,-0.3,14.6,22.3,-6.1,1.5
COc1ccc(Cc2nc(-c3ccc(NC(=O)c4cccnc4)cc3)no2)cc1,-4.5,-16.6,75.1*,9.2,12.7
C[C@H](CO)N1C[C@H](C)[C@@H](CN(C)Cc2ccc(Cl)c(Cl)c2)Oc2c(NC(=O)CCC(F)(F)F)cccc2C1=O,.,.,.,15.1,.
CC1CC(C)(C)Nc2ccc(N=O)cc21 (centres undefined),-1.0,97.8*,32.0,.,.
CCC(CC)c1nnc(NC(=O)c2cc(-c3ccccc3)nc3ccccc23)s1,23.3,-17.9,15.8,-6.6,39.4
O=C(C[n+]1cc(-c2ccc(Cl)c(Cl)c2)n2c1CCC2)N1c2ccccc2Sc2ccccc21,-29.4,54.5*,4.5,25.4,-10.2
Cc1ccccc1CSCC(=O)Nc1ccccc1-c1ccccc1,-3.8,16.6,25.3,1.2,39.0
CCOC(=O)N1C2=NC(C(=O)OC)=C(C(=O)OC)[C@@H]3N(Cc4ccccc4)c4ccccc4[C@]23C[C@H]1C(=O)OC,0.5,-8.3,9.6,5.6,1.7
c1cn2c(NC3CCCC3)c(-c3ccc(N4CCOCC4)cc3)nc2cn1,-3.1,3.1,-47.5,14.4,-9.5
CCOC(=O)c1c(N)sc2c(OCC)c(Br)ccc12,-4.6,39.3,-24.2,2.1,79.4*
CCCc1n[nH]c2c1/C(=N/O)CC(c1ccccc1)C2 (centres undefined),2.3,20.2,69.4*,0.6,23.2
CC(C)N1CC(COc2ccc(Cl)cc2Cl)OC1=O (centres undefined),-0.2,-0.8,-11.9,14.7,-0.8
COc1ccc(C(=O)C2CCCN(Cc3ccc(C#CCCO)cc3)C2)cc1F (centres undefined),-3.6,58.9*,16.8,18.2,-0.6
O=C(Cn1c2ccccc2c(=O)c2ccccc21)N/N=C/c1ccc(N2CCCC2)c([N+](=O)[O-])c1,-14.6,-6.2,111.0*,.,112.6*
CC(=O)Nc1ccc(C#Cc2ccc(NC(C)=O)cc2)cc1,84.5*,-3.2,73.7*,37.5,31.6
COc1ccc(S(=O)(=O)Nc2ccccc2C(F)(F)F)cc1,-1.2,-9.3,8.1,5.9,-1.0
Nc1nc(N2CCN(c3ccccn3)CC2)nc2ccccc12,-0.9,9.4,-118.1,-33.9,-5.5
O=C(CN1C(=O)/C(=C/c2ccccc2F)Sc2ccccc21)NCC1CCCO1 (centres undefined),2.5,25.0,-23.2,12.4,-16.1
O=C(O)/C=C/c1ccc(S(=O)(=O)N2CCN(CCN3C(=O)C4C5C=CC(C5)C4C3=O)CC2)cc1 (centres undefined),-13.1,2.4,-5.0,14.5,-8.1
C/C(=N\NC(=O)CN1CCN(Cc2ccccc2)CC1)c1cccs1,4.7,1.5,-10.1,5.8,-6.7
Cc1cccc(C(=O)O/N=C/c2c(N3CCOCC3)n(C)c3ccccc23)c1,-0.9,72.9*,71.7*,31.2,6.2
CC(C)c1ccccc1OCC(O)CN1CCN(S(=O)(=O)c2ccc([N+](=O)[O-])cc2)CC1 (centres undefined),10.0,54.8*,31.7,15.3,11.2
C[C@@H](NC(=O)/C(C#N)=C/c1ccc(O)c(O)c1)c1ccccc1,.,.,.,2.2,52.1
COc1ccc(NS(=O)(=O)c2cc(NC(=O)COc3ccc(OC)cc3)ccc2N2CCOCC2)cc1,.,.,.,20.3,-4.9
CCNC(=O)c1c(NC(=O)c2cc(-c3cc(C)ccc3O)n[nH]2)sc2c1CCCC2,82.3*,45.7,14.1,45.5,?
COc1ccc(Nc2nc(N3CCCCC3)nc3ccccc23)c(OC)c1,-10.8,57.8*,-0.6,21.6,14.9
O=C(CSC(=S)N1CCCCC1)Nc1nc(-c2ccccc2)c(-c2ccccc2)o1,50.1*,-10.2,10.6,9.7,14.0
CS(=O)(=O)N1CCC(c2noc(-c3ccc(C(F)(F)F)cc3)n2)CC1,1.9,4.1,2.0,-13.8,1.9
CCCCc1c(C)c(C#N)c2nc3ccccc3n2c1NCCN(C)C,-6.6,40.4,-3.3,3.7,.
O=[N+]([O-])c1ccc(Sc2nccn2Cc2ccccc2)c([N+](=O)[O-])c1,0.7,65.0*,4.0,44.2,46.5
